Results from ChEMBL document CHEMBL1165958, “Compounds from Acorus tatarinowii: determination of absolute configuration by quantum computations and cAMP regulation activity” (J Nat Prod, 2010).
Calls of active or inactive are those of the source. No cut-off for these calls is given here.

Species: Mus musculus
Assay: Induction of cAMP level in mouse NIE115 cells at 50 uM after 30 mins by Alphascreen cAMP assay
Assay type: functional, cell-based
In short: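 N1E-115 neuroblastoma cells exposed to each test compound at 50 µM. Intracellular cAMP measured by AlphaScreen and read out as counts per second (cps). Values reported as means with standard error of the mean. Significance marked at p < 0.05, 0.01 and 0.001.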

Structure (SMILES)	Activity
C/C=C/c1cc(OC)c(OC)cc1OC	inactive
C=C1CC[C@@H]2[C@@](O)(C1)[C@H](C(C)C)CC[C@@]2(C)O	inactive
COc1ccc(CC(C)=O)cc1OC	inactive
CCC(=O)c1cc(OC)c(OC)cc1OC	Active
CC1=CC[C@]2(CC1=O)[C@@H](C)CC(=O)[C@H]2C(C)C	inactive
COc1cc(OC)c(C(=O)C(C)=O)cc1OC	Active
COc1cc(OC)c(C(c2cc(OC)c(OC)cc2OC)[C@@H](C)O)cc1OC	Active
C[C@H]1CC[C@H]2C(C)(C)C(=O)[C@@]3(C)C[C@@H](O)[C@@]12C3	inactive
CC1=CC[C@@]2(CC1=O)[C@H](C(C)C)[C@H](O)C[C@@H]2C	inactive
COc1cc(OC)c(OC)cc1CC(C)=O	Active
COc1cc(OC)c(OC)cc1C=O	Active
C/C=C\c1cc(OC)c(OC)cc1OC	inactive
COc1cc(OC)c(OC)cc1/C=C\C=O	Active
C/C=C\c1ccc(OC)c(OC)c1	inactive
CC(=O)O[C@@H]1C[C@H](C)[C@@]2(CC=C(C)C(=O)C2)[C@@H]1C(C)C	inactive
CC1=CC[C@@]2(CC1=O)[C@@H](C(C)C)C(=O)C[C@@H]2C	inactive
